Measurements from ChEMBL document CHEMBL1158515, “Novel selective thiazoleacetic acids as CRTH2 antagonists developed from in silico derived hits. Part 1” (Bioorg Med Chem Lett, 2010).

Tests used:
[1] = molecular target: T1, Prostaglandin D2 receptor 2 (Homo sapiens, UniProt Q9Y5Y4); test: Displacement of[3H]PGD2 from human CRTH2 receptor expressed in african green monkey COS7 cells; assay type: cell-based, COS-7
T1 sequence (Q9Y5Y4 whole entry): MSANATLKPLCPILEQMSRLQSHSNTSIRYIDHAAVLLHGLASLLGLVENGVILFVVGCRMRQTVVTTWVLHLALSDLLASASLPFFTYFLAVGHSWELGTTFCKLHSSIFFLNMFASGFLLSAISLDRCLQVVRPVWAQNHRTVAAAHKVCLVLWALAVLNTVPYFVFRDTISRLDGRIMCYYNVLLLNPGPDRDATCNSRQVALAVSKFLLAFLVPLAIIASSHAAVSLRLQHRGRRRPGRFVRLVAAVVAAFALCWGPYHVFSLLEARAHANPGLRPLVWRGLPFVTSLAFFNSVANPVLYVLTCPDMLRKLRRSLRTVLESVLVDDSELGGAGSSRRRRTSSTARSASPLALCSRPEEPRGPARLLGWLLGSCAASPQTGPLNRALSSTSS
Procedure, shortened: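 Equilibrium competition binding against [³H]PGD₂ on stably transfected COS7 cells expressing human CRTH2. Nonspecific binding defined with […] unlabelled PGD₂. IC50 reported.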

[2] = molecular target: T2, Prostaglandin D2 receptor 2 (Homo sapiens) (UniProt Q9Y5Y4); test: Antagonist activity at human CRTH2 receptor expressed in HEK285-7 cells assessed as inhibition of beta arrestin translocation by bioluminescence resonance energy transfer assay relative to control; assay type: functional, cell-based
T2 sequence (whole entry): T1 sequence (Q9Y5Y4 whole entry)
Procedure, shortened: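 Same BRET2 β-arrestin2 translocation format in CRTH2-transfected HEK385-7 cells: 5 min antagonist preincubation, then PGD₂ at about 75–80% of maximal agonist efficacy for 5 min, DeepBlueC coelenterazine, 515/400 nm ratio. Value is antagonist efficacy expressed as percent.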

[3] = molecular target: T1, Prostaglandin D2 receptor 2; test: Antagonist activity at human CRTH2 receptor expressed in HEK285-7 cells assessed as inhibition of beta arrestin translocation by bioluminescence resonance energy transfer assay; assay type: functional, cell-based
Procedure, shortened: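 BRET2 readout in HEK385-7 cells transfected with CRTH2 (GFP2-β-arrestin2 acceptor, receptor-Rluc donor). Cells preincubated with antagonist 5 min with shaking, then PGD₂ added at a level eliciting about 75–80% of maximal agonist response, 5 min more. DeepBlueC coelenterazine injected; emission read 5 s later at 400 and 515 nm; signal = 515/400 ratio. IC50 derived.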

IC50 [1]	Efficacy [2]	IC50 [3]	Structure (SMILES)
390 nM	> 70%		COc1ccc(-c2nc(-c3ccc(Br)cc3)c(CC(=O)O)s2)cc1
990 nM	> 70%		Cc1ccc(-c2nc(-c3ccc(Cl)cc3)sc2CC(=O)O)c(C)c1
50 nM	> 70%	220 nM	O=C(O)Cc1sc(Cc2ccc(Cl)cc2)nc1-c1ccc(Cl)cc1
160 nM	> 70%	> 100000 nM	O=C(O)Cc1sc(Cc2ccccc2-c2cccc(OC(F)(F)F)c2)nc1-c1ccc(F)cc1
940 nM	> 70%	1500 nM	COc1ccc(Nc2nc(-c3ccccc3)c(CC(=O)O)s2)cc1
870 nM	> 70%	2500 nM	O=C(O)Cc1sc(-c2ccccc2)nc1-c1ccccc1
650 nM	> 70%	1300 nM	O=C(O)Cc1sc(Nc2ccccc2)nc1-c1ccc(F)cc1
40 nM	> 70%	390 nM	COc1cccc(-c2ccccc2Cc2nc(-c3ccc(F)cc3)c(CC(=O)O)s2)c1
660 nM	> 70%	1200 nM	O=C(O)Cc1sc(Nc2ccccc2)nc1-c1ccc(-c2ccccc2)cc1
4100 nM	> 70%		COc1ccc(-c2nc(-c3ccc(OC)cc3)c(CC(=O)O)s2)cc1
49 nM	> 70%	480 nM	COc1ccccc1Nc1nc(-c2ccc(Oc3ccccc3)cc2)c(CC(=O)O)s1
990 nM	> 70%	1600 nM	O=C(O)Cc1sc(-c2ccc(Cl)cc2)nc1-c1ccccc1
3.7 nM	> 70%	66 nM	O=C(O)Cc1sc(Cc2ccc(Cl)cc2)nc1-c1ccc(Oc2ccccc2)cc1
94 nM	20%	260 nM	O=C(O)Cc1sc(Nc2ccc3ccccc3c2)nc1-c1ccc(Oc2ccccc2)cc1
170 nM	30%	190 nM	N#Cc1ccc(-c2ccccc2Cc2nc(-c3ccc(F)cc3)c(CC(=O)O)s2)cc1
1200 nM	> 70%	16000 nM	CC(C)c1ccc(Nc2nc(-c3ccc(Cl)cc3)c(CC(=O)O)s2)cc1
470 nM	> 70%	1600 nM	COc1ccc(-c2nc(-c3ccc(Oc4ccccc4)cc3)sc2CC(=O)O)cc1
1500 nM	> 70%	3700 nM	O=C(O)Cc1sc(-c2ccc(F)cc2)nc1-c1ccccc1
220 nM	> 70%	370 nM	O=C(O)Cc1sc(Nc2ccc3ccccc3c2)nc1-c1ccc(Br)cc1
820 nM	> 70%	1700 nM	COc1ccc(-c2nc(-c3ccccc3)c(CC(=O)O)s2)cc1

IC50 [1]	Efficacy [2]	IC50 [3]	Structure (SMILES)
38 nM	> 70%	630 nM	O=C(O)Cc1sc(-c2ccccc2)nc1-c1ccc(-c2ccccc2)cc1
1400 nM	> 70%		CCc1ccc(-c2nc(-c3ccccc3OC)sc2CC(=O)O)cc1
350 nM	> 70%		COc1ccccc1-c1nc(-c2ccc(Br)cc2)c(CC(=O)O)s1
93 nM	> 70%	1300 nM	O=C(O)Cc1sc(-c2ccc(Oc3ccccc3)cc2)nc1-c1ccc(Cl)cc1
960 nM	> 70%	1900 nM	O=C(O)Cc1sc(Nc2ccc(Cl)cc2)nc1-c1ccc(F)cc1
210 nM	> 70%	> 100000 nM	O=C(O)Cc1sc(Nc2ccccc2F)nc1-c1ccc(Oc2ccccc2)cc1
360 nM	> 70%	850 nM	COc1ccc(-c2nc(Cc3ccc(Cl)cc3)sc2CC(=O)O)cc1
89 nM	> 70%	540 nM	O=C(O)Cc1sc(Nc2ccc(F)cc2)nc1-c1ccc(Oc2ccccc2)cc1
72 nM	> 70%	270 nM	COc1ccc(-c2ccccc2Cc2nc(-c3ccc(F)cc3)c(CC(=O)O)s2)cc1
88 nM	> 70%	580 nM	O=C(O)Cc1sc(Cc2ccc(Cl)cc2)nc1-c1ccccc1
1900 nM	> 70%	2400 nM	COc1ccc(-c2nc(Nc3ccccc3)sc2CC(=O)O)cc1
24 nM	> 70%	1500 nM	O=C(O)Cc1sc(Cc2ccccc2-c2ccc3c(c2)OCO3)nc1-c1ccc(F)cc1
330 nM	> 70%	3800 nM	COc1ccc(Cc2nc(-c3ccccc3)c(CC(=O)O)s2)cc1OC
340 nM	> 70%	> 100000 nM	N#Cc1cccc(-c2ccccc2Cc2nc(-c3ccc(F)cc3)c(CC(=O)O)s2)c1
750 nM	> 70%	560 nM	Cc1ccc(Nc2nc(-c3ccc(Cl)cc3)c(CC(=O)O)s2)cc1
1500 nM	> 70%	2100 nM	COc1ccccc1Nc1nc(-c2ccc(F)cc2)c(CC(=O)O)s1
860 nM	> 70%	3500 nM	O=C(O)Cc1sc(-c2ccccc2)nc1-c1ccc(F)cc1
160 nM	> 70%	660 nM	O=C(O)Cc1sc(-c2ccc(Oc3ccccc3)cc2)nc1-c1ccccc1
550 nM	> 70%	960 nM	O=C(O)Cc1sc(-c2ccccc2)nc1-c1ccc(Cl)cc1 [FENTIAZAC]
460 nM	> 70%		CN(C)c1ccc(-c2nc(-c3ccc(Br)cc3)c(CC(=O)O)s2)cc1

IC50 [1]	Efficacy [2]	IC50 [3]	Structure (SMILES)
7000 nM	> 70%	5000 nM	COc1ccc(-c2nc(-c3ccccc3)sc2CC(=O)O)cc1
700 nM	> 70%	1100 nM	O=C(O)Cc1sc(Nc2ccc(C(F)(F)F)cc2)nc1-c1ccc(Cl)cc1
250 nM	> 70%	1800 nM	Cc1ccc(Cc2nc(-c3ccccc3)c(CC(=O)O)s2)cc1
140 nM	30%	180 nM	O=C(O)Cc1sc(Cc2ccccc2)nc1-c1ccc(F)cc1
41 nM	> 70%	510 nM	O=C(O)Cc1sc(Cc2ccccc2-c2ccccc2)nc1-c1ccc(Cl)cc1
450 nM	> 70%	730 nM	COc1ccccc1Nc1nc(-c2ccc(Cl)cc2)c(CC(=O)O)s1
210 nM	> 70%		COc1ccc(-c2nc(-c3ccc(Cl)cc3)sc2CC(=O)O)cc1
940 nM	20%	3800 nM	O=C(O)Cc1sc(Nc2ccc(Cl)cc2)nc1-c1ccc(-c2ccccc2)cc1
100 nM	> 70%	1300 nM	O=C(O)Cc1sc(Nc2ccccc2)nc1-c1ccc(Cl)cc1
700 nM	> 70%	> 100000 nM	O=C(O)Cc1sc(Cc2ccccc2Br)nc1-c1ccc(F)cc1
84 nM	> 70%	350 nM	O=C(O)Cc1sc(Nc2ccccc2)nc1-c1ccc(Oc2ccccc2)cc1
310 nM	> 70%	1900 nM	COc1ccccc1Nc1nc(-c2ccc(-c3ccccc3)cc2)c(CC(=O)O)s1
41 nM	> 70%	570 nM	O=C(O)Cc1sc(Cc2ccc3ccccc3c2)nc1-c1ccc(Cl)cc1
130 nM	> 70%	> 100000 nM	O=C(O)Cc1sc(Nc2ccccc2Cl)nc1-c1ccc(Oc2ccccc2)cc1
180 nM	> 70%	4100 nM	O=C(O)Cc1sc(Cc2ccccc2)nc1-c1ccc(Cl)cc1
24 nM	> 70%	370 nM	O=C(O)Cc1sc(Cc2ccccc2-c2ccccc2)nc1-c1ccc(F)cc1
350 nM	> 70%	1500 nM	O=C(O)Cc1sc(Nc2ccccc2)nc1-c1ccccc1
170 nM	> 70%	> 100000 nM	COc1ccccc1-c1ccccc1Cc1nc(-c2ccc(F)cc2)c(CC(=O)O)s1
1300 nM	50%	350 nM	CCc1ccc(-c2nc(-c3ccccc3)sc2CC(=O)O)cc1
160 nM	> 70%	> 100000 nM	O=C(O)Cc1sc(Cc2ccccc2Oc2ccccc2)nc1-c1ccc(Cl)cc1
